Reference: ChEMBL document CHEMBL2203175, “Discovery and optimization of sulfonyl acrylonitriles as selective, covalent inhibitors of protein phosphatase methylesterase-1” (J Med Chem, 2011)
Residue numbers refer to the chain shown, from its start. Calls of active or inactive are those of the source. The rule behind the calls is not given here.

Experiments:
[1] = biological target: T1, Protein phosphatase methylesterase 1 (Mus musculus, UniProt Q8BVQ5); assay: Inhibition of PME1 binding to FP-rhodamine in mouse brain soluble proteome after 45 mins by gel-based competitive activity-based protein profiling assay
T1 sequence (Q8BVQ5 whole entry): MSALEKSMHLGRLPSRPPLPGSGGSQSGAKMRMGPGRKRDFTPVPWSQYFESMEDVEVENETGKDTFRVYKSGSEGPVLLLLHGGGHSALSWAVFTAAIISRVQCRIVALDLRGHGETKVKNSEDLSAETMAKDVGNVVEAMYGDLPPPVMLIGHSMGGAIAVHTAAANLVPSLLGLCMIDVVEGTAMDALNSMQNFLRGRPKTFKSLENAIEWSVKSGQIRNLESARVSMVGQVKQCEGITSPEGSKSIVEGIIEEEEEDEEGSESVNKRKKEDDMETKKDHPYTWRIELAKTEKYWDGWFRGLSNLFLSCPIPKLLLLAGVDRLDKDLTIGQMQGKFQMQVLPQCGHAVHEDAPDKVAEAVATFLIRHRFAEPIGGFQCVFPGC

[2] = biological target: T2, Protein phosphatase methylesterase 1 (Mus musculus) (UniProt Q8BVQ5); assay: Inhibition of PME1 binding to FP-rhodamine in mouse brain soluble proteome at 20 uM after 30 mins by […] activity-based protein profiling assay relative to control; format: tissue-based
T2 sequence (whole entry): T1 sequence (Q8BVQ5 whole entry)

[3] = biological target: Prolyl endopeptidase (Mus musculus) (UniProt Q9QUR6); assay: Inhibition of prolyl endopeptidase binding to FP-rhodamine in mouse brain soluble proteome at 50 uM after 30 mins by […] activity-based protein profiling assay relative to control; format: tissue-based
[4] = biological target: T3, Protein phosphatase methylesterase 1 (Homo sapiens) (UniProt Q9Y570); assay: Inhibition of PME1 overexpressed in HEK293T cells assessed as reduction in demethylated PP2A level at 20 uM after 1 hr by Western blot analysis relative to control; format: cell-based; conditions: HEK-293T
T3 sequence (whole entry): T1 sequence (Q8BVQ5 whole entry) with T42S, G114S, S123P, V150I, A167S, A168S, V268I, N269S
Outline: (§1)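 HEK 293T cells, either stably overexpressing PME-1 or untransfected, treated in medium for 1 h at 37 °C. Total cell extract (2 mg/mL) run on reducing SDS-PAGE (10%) and blotted with demethylated-specific (4b7), methylated-specific (2A10) and total PP2A antibodies, imaged by infrared fluorescence. Mean ± SEM, n = 3, compared against DMSO-treated cells.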

[5] = biological target: T3, Protein phosphatase methylesterase 1 (Homo sapiens); assay: Inhibition of PME1 overexpressed in HEK293T cells assessed as increase in methylated PP2A level at 20 uM after 1 hr by Western blot analysis; format: cell-based; conditions: HEK-293T
Outline: as §1

[6] = biological target: Acylamino-acid-releasing enzyme (Mus musculus) (UniProt Q8R146); assay: Inhibition of acyl peptide hydrolase binding to FP-rhodamine in mouse brain soluble proteome at 50 uM after 30 mins by […] activity-based protein profiling assay relative to control; format: tissue-based
[7] = biological target: Protein phosphatase methylesterase 1 (Homo sapiens, UniProt Q9Y570); assay: Inhibition of PME1 binding to FP-rhodamine in human MDA-MB-231 cells after 45 mins by gel-based competitive activity-based protein profiling assay
[8] = biological target: Acylamino-acid-releasing enzyme (Homo sapiens) (UniProt P13798); assay: Inhibition of acyl peptide hydrolase binding to FP-rhodamine in human HEK293T cells at 0.5 to 50 uM after 30 mins by […] activity-based protein profiling assay; conditions: HEK-293T
[9] = biological target: T3, Protein phosphatase methylesterase 1 (Homo sapiens); assay: Inhibition of PME1-based PP2A […] in human HEK293T cells at 50 uM after 3 hrs by Western blot analysis; format: cell-based; conditions: HEK-293T
[10] = biological target: T3, Protein phosphatase methylesterase 1 (Homo sapiens); assay: Inhibition of PME1 expressed in untransfected HEK293T cells assessed as reduction in demethylated PP2A level at 500 nM after 1 hr by Western blot analysis; format: cell-based; conditions: HEK-293T
Outline: as §1

Chain of Prolyl endopeptidase (Mus musculus) (Q9QUR6 whole entry, looked up): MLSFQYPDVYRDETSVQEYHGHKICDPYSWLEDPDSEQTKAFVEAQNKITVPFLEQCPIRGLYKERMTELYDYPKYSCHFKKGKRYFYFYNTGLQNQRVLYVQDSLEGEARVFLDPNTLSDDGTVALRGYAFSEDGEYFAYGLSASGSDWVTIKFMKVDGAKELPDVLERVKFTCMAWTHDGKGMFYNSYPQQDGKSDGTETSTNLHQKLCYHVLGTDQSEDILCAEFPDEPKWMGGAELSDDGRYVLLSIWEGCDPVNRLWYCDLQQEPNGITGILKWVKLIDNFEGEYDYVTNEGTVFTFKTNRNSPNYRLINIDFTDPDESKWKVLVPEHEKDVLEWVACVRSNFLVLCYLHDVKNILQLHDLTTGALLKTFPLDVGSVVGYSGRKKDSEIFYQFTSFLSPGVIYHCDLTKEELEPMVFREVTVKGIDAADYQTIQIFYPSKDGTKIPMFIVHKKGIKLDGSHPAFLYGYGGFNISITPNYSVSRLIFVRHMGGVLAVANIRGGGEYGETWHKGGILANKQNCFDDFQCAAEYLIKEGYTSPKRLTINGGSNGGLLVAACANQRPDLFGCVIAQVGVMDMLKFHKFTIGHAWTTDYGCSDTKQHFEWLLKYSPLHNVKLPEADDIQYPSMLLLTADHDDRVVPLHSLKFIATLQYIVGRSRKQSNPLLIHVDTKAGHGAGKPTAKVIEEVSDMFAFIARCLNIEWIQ
Chain of Acylamino-acid-releasing enzyme (Mus musculus) (Q8R146 whole entry): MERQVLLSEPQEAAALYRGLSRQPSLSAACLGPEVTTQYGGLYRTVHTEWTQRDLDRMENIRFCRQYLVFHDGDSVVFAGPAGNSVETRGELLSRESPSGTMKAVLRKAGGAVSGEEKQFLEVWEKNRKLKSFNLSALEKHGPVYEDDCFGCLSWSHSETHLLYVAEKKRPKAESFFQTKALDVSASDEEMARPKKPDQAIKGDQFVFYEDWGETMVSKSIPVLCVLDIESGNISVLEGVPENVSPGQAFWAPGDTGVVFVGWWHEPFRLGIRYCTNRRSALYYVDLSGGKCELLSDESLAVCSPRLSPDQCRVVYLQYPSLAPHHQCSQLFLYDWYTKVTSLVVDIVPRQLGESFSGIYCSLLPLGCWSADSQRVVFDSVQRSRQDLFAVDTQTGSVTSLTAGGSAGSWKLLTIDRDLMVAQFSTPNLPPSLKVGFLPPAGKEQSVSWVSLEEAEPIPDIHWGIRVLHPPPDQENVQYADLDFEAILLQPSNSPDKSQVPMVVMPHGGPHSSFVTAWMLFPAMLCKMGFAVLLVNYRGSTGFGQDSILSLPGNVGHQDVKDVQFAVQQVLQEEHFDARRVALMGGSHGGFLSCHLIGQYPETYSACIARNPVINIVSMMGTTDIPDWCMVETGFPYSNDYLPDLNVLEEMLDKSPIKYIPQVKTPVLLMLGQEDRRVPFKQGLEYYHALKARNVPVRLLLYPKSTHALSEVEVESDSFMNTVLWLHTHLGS
Chain of Acylamino-acid-releasing enzyme (Homo sapiens) (P13798 whole entry): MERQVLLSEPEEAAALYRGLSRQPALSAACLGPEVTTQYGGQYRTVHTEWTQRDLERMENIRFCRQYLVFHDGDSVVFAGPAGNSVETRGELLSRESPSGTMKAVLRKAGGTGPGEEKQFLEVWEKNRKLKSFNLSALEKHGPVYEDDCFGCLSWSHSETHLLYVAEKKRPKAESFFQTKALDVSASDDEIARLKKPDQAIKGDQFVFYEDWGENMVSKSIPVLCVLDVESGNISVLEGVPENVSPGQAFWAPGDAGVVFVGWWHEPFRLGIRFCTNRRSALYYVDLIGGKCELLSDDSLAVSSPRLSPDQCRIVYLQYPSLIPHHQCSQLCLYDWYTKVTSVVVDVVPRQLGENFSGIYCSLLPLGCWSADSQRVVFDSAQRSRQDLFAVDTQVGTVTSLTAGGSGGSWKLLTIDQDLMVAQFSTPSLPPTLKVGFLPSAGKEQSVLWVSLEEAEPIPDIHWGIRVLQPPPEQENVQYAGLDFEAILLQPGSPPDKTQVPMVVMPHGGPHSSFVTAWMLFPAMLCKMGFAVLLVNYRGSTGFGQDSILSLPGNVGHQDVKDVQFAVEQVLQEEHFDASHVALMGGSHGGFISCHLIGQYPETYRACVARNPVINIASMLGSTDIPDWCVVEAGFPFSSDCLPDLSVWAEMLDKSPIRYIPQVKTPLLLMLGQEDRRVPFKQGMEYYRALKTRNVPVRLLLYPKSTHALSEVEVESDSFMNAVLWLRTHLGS
Chain of Protein phosphatase methylesterase 1 (Homo sapiens, UniProt Q9Y570) (Q9Y570 whole entry): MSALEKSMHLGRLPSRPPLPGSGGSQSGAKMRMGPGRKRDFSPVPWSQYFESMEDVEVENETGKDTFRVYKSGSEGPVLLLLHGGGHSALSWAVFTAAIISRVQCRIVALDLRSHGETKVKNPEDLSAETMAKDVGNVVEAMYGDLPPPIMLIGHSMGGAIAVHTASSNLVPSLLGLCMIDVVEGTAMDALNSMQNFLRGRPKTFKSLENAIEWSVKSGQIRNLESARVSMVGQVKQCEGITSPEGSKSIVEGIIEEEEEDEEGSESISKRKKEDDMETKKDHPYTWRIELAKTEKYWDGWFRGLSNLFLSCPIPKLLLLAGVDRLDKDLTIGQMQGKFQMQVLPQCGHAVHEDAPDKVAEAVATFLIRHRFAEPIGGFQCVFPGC

Row | Compound | IC50 [1] [µM] | inhibition [2] [%] | further results
1 | N#C/C(=C\c1cccn1S(=O)(=O)c1ccccc1)S(=O)(=O)c1ccccc1 | > 20 | – | –
2 | CS(=O)(=O)C(=Cc1cccn1S(=O)(=O)c1ccccc1)S(C)(=O)=O | – | 0 | inhibition [3]: > 50%
3 | CS(=O)(=O)/C(C#N)=C/c1ccc([N+](=O)[O-])cc1 | – | 0 | –
4 | CS(=O)(=O)C(C#N)Cc1cccn1S(=O)(=O)c1ccccc1 (stereo unspecified) | – | 0 | –
5 | CS(=O)(=O)/C(C#N)=C/c1ccccc1 | – | 0 | –
6 | N#C/C(=C\c1cccn1S(=O)(=O)c1cccc(C#N)c1)S(=O)(=O)c1ccc(F)cc1 | 0.64 | – | inhibition [4]: 80%; inhibition [5]: Active
7 | CC(C)(C)S(=O)(=O)/C(C#N)=C/c1cccn1S(=O)(=O)c1ccccc1 | 6.8 | – | –
8 | CS(=O)(=O)/C(C#N)=C/c1cccn1S(=O)(=O)c1ccc([N+](=O)[O-])cc1 | 3 | – | –
9 | CS(=O)(=O)/C(C#N)=C/c1cccn1S(=O)(=O)c1ccc(Cl)cc1 | – | – | inhibition [6]: > 50%
10 | CS(=O)(=O)/C(C#N)=C/c1cccn1S(=O)(=O)c1c(F)c(F)c(F)c(F)c1F | > 20 | – | –
11 | N#CC(C#N)=Cc1cccn1S(=O)(=O)c1ccccc1 | – | 50 | –
12 | CS(=O)(=O)/C(C#N)=C/c1cccn1S(=O)(=O)c1ccccc1 | – | 90 | IC50 [7]: 10.8 µM; inhibition [8]: Active; inhibition [9]: Active; inhibition [6]: > 50%
13 | CS(=O)(=O)/C(C#N)=C/c1cccn1S(=O)(=O)c1ccc(C#N)cc1 | 4 | – | inhibition [3]: > 50%
14 | CC(C)(C)S(=O)(=O)/C(C#N)=C/c1cccn1S(=O)(=O)c1cccc(C#N)c1 | 3.4 | – | –
15 | CS(=O)(=O)/C(=C/c1cccn1S(=O)(=O)c1ccccc1)CN | – | 0 | –
16 | CS(=O)(=O)/C(C#N)=C/c1cccn1S(=O)(=O)c1cccc(C#N)c1 | 2.5 | – | –
17 | CS(=O)(=O)/C(C#N)=C/c1ccc[nH]1 | – | 0 | –
18 | COC(=O)N1C(=O)[C@](c2ccccc2)(C2CCCC2)N1C(=O)OC | – | – | inhibition [10]: Active
